HCV core dimer: blocks dimerization of HCV core protein. TR-FRET GST/Flag-core106 dimerization, 1536-well. 300,000 tested, 0.33% active. inhibition, % at 5 µM;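 active = inhibition above the mean of all tested compounds plus 3 SD, set per screening campaign, cut at about 45% in these data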
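Assay system: Tagged HCV core106 pair (GST and Flag) | Buffer or medium: KF-containing HEPES buffer, pH 7.45, DTT, CHAPS, BSA | Also added: Eu donor and XL665 acceptor anti-tag antibodies | Dosing: One concentration, 5 µM, in 0.5% DMSO | Timing: 4 h at 22.5 °C | Technique: TR-FRET 671 and 617 nm emission | Repeats: Singlicate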
Myeloid diff 2: compounds promoting myeloid differentiation; ER-HoxA9 myeloid progenitors, lysozyme-GFP differentiation, flow cytometry; calls only at 10 µM; 360,000 tested, 1% active; AID 624256;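 active = normalized GFP-positive differentiation at or above the plate's own cutoff, the solvent-only control mean plus 3 SD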;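 also: cells exposed to compound for four days before flow analysis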
Fh CTSL1 inh: counter-screen for PFM18AAP inhibitors: inhibitors of F. hepatica cathepsin L1; 300,000 tested, 0.49% active; inhibition, % at 5.96 µM; recombinant F. hepatica cathepsin L1, Z-Leu-Arg-MCA fluorescence;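 active = inhibition above the mean of all tested compounds plus 3 SD, set per screening campaign, cut at about 17% in these data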;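 also: 0% = plate median of test compound wells and 100% = 1 µM Z-Phe-Ala-diazomethylketone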
PP1 counter: PP1-alpha (human) inhibition in PP5 counter-screen | P62136 | purified PP1alpha, OMFP fluorescence | inhibition, % at 6.7 µM | 320,000 tested, 0.9% active;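 active = inhibition above the mean inhibition of all tested compounds plus 3 SD, computed separately for each screening campaign, cut at about 15% in these data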
NadD block: inhibitors of Staphylococcus aureus NadD. purified NadD enzyme, colorimetric absorbance read-out. inhibition, % at 20 µM. 360,000 tested, 0.78% active. AID 602399; in the data active = inhibition above about 26%
PP5 primary: PP5 (human) phosphatase inhibition; 320,000 tested, 0.18% active; purified PP5c, OMFP substrate fluorescence; inhibition, % at 6.7 µM;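 active = inhibition above the campaign's mean inhibition across all tested compounds plus 3 SD, cut at about 9.5% in these data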;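 also: 0% = DMSO only and 100% = 100 µM cantharidin control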
Target sequence (P53041 whole entry, looked up): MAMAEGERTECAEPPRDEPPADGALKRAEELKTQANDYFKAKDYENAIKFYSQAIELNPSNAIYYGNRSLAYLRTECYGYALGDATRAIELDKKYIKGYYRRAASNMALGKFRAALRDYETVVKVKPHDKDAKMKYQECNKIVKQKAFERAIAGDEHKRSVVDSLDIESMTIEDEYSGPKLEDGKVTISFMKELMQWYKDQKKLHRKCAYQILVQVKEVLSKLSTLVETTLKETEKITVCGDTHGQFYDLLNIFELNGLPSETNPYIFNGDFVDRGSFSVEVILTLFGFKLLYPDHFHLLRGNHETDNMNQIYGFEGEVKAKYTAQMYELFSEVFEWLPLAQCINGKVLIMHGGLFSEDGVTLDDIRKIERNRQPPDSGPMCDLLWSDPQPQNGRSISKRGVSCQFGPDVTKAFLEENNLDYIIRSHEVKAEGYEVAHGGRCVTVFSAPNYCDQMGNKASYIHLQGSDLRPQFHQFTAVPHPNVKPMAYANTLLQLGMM
The depositor's hits bear a star; i = inactive; . = no result shown; + = active, no number. In the library only some 3.1% were active in any assay of this set; here they are far more common.

SMILES	HCV core dimer	Myeloid diff 2	Fh CTSL1 inh	PP1 counter	NadD block	PP5 primary
CC1=C[C@@H]2c3cccc4[nH]cc(c34)C[C@H]2N(C)C1	-6	+	3	4	26	2
Cc1cccc(C(O)(C(=O)O)c2ccccc2)c1 (stereo unspecified)	.	i	.	.	1	.
CCOC(=O)Cn1cc([N+](=O)[O-])nc1[N+](=O)[O-]	-2	i	18*	-2	-2	2
Nc1c(C(=O)NCc2ccco2)c2nc3ccccc3nc2n1Cc1ccc(F)cc1	-4	+	-4	8	10	8
C[C@@H]1CN([C@H](C)CO)C(=O)CCCn2nncc2CO[C@@H]1CN(C)C(=O)Oc1ccccc1	.	i	.	.	-3	.
N#C/C(=C\c1ccc(O)cc1)C(=O)O (tested in a mixture with another compound)	.	+	.	.	1	.
CCOC(=O)Cn1cc(C(=O)c2ccccc2F)c2ccccc21	0	i	-1	4	-5	1
O=C(Nc1ccccc1)c1c(O)[nH]c(=S)[nH]c1=O	-18	i	7	16*	1	-6
CCn1ccnc1CN1CCCC(C(=O)c2ccc(SC)cc2)C1 (stereo unspecified)	-9	+	1	2	8	-1
O=C1NC(=O)N(c2ccccc2)C(=O)/C1=C/c1coc2ccc(O)cc2c1=O	6	+	-2	2	4	1
CCN(CC)c1ccc(/C=C/[N+](=O)[O-])cc1	0	i	2	2	-2	-1
CC[n+]1c(-c2ccccc2)c2cc(N)ccc2c2ccc(N)cc21	.	+	.	.	7	.
O=C(Nc1ccccc1)c1c(O)[nH]c(=O)[nH]c1=O	7	i	-1	0	-2	1
Cc1ccc2c(c1)cc1c(=O)n(CC(=O)N3CCC4(CC3)OCCO4)nc(C)n12	-7	i	-2	0	6	1
O=C1NC(=O)[C@]2(Cc3ccccc3N3CCN(c4ccccc4)CC32)C(=O)N1Cc1ccccc1 (stereo partly specified)	43	i	4	12	48*	1
COCC(=O)N1Cc2ccccc2-n2nncc2C1	.	i	.	.	6	.
C=CCn1c(=O)c(C=Nc2c(OC)cccc2[N+](=O)[O-])c(O)n(CCCC)c1=O	23	i	1	-1	2	0
O=S(=O)(c1ccccc1)C1CN1c1c(F)c(F)c(F)c(F)c1F (stereo unspecified)	.	i	.	.	2	.
C=CCOc1ccc(CC2C(=O)N(C)C(=O)N(C)C2=O)cc1	85*	i	-2	8	7	3
C/C=C(\C)C(=O)N[C@@H](c1ccccc1)[C@@H](O)C(=O)O[C@H]1C[C@@]2(O)[C@@H](OC(=O)c3ccccc3)C3[C@](C)(C(=O)[C@H](OC(C)=O)C(=C1C)C2(C)C)[C@@H](O)C[C@H]1OC[C@@]31OC(C)=O (stereo partly specified)	-8	+	1	3	4	3
CCN1CCN(Cc2ccc(OC(F)(F)F)cc2)CC1	-3	i	1	-4	-5	-1
c1ccc2c(CN3CCCCCCC3)c[nH]c2c1	-4	+	2	-2	-3	0
O=C1NC(=O)N(c2ccc(Cl)cc2)C(=O)/C1=C/c1coc2ccc(O)cc2c1=O	12	+	0	-4	3	-2
CCOC(=O)c1c(-n2c(C)cc(C=C3C(=O)NC(=S)NC3=O)c2C)sc2c1CCCC2	21	i	-2	3	46*	0
O=[N+]([O-])/C=C/c1c(Cl)cccc1Cl	.	+	.	.	9	.
SMILES	HCV core dimer	Myeloid diff 2	Fh CTSL1 inh	PP1 counter	NadD block	PP5 primary
COc1ccc(OC)c(NC2=NCCCS2)c1	-3	+	10	-4	-4	1
COc1cccc(C2CCN(C)C2)c1 (stereo unspecified)	.	i	.	.	2	.
CN1C(=O)/C(=C/c2cccn2-c2ccc3ccccc3c2)C(=O)NC1=S	65*	i	1	14	44*	2
C[C@]12CC[C@H](O)CC1=CC(=O)C1C2CC[C@]2(C)C(=O)[C@H](O)CC12 (stereo partly specified)	.	i	.	.	-1	.
COC(=O)C1=C(c2ccc(F)cc2OCc2ccccc2)C[C@@H]2CC[C@H]1N2C(=O)NCc1ccccc1Cl	.	+	.	14	6	3
CN(C)c1ccc(NC(=O)CN2C(=O)CN=C(c3ccccc3)c3ccccc32)cc1	-3	+	4	-1	16	1
O=C1NC(=O)N(c2ccccc2)C(=O)/C1=C\c1ccccc1[N+](=O)[O-]	-8	i	-2	-1	1	2
CN1C(=O)NC(=O)C2(CCCC2)C1=O	.	i	.	.	-2	.
CCOC(=O)c1c(-n2c(C)cc(/C=C3/C(=O)NC(=O)N(CC)C3=O)c2C)sc2c1CCCC2	-1	i	0	0	25	4
COc1ccc2c3c([nH]c2c1)C(C)=NCC3	-11	+	-4	8	-9	2
Nc1c(C(=O)NCc2ccco2)c2nc3ccccc3nc2n1Cc1ccccc1	22	i	4	5	17	4
COc1c(C=C2C(=O)NC(=O)NC2=O)c(CCN(C)C(=O)c2ccccc2)cc2c1OCO2	0	i	1	-4	4	2
CCCCn1c(O)c(C(CC)=NCc2cc(OC)cc(OC)c2)c(=O)[nH]c1=O	6	i	5	10	-7	7
NC(N)=N/N=C/c1cn(-c2ccccc2)nc1-c1cccs1	-7	i	1	17*	-2	5
COc1ccc(N2CCN(Cc3nc4ccccc4[nH]3)CC2)cc1	-15	i	17*	0	0	2
CCCCn1c(O)c(C(C)=NCc2cc(OC)cc(OC)c2)c(=O)[nH]c1=O	6	+	5	1	-4	1
CCN1CCN(Cc2cccnc2)CC1	-11	i	19*	-1	1	-1
COc1ccc(CN2C(=O)C(CC(=O)NCc3ccco3)CC(C(=O)N(C)C)=C2C)cc1 (stereo unspecified)	.	i	.	.	-7	.
Cc1ccc(N2C(=O)NC(=O)/C(=C\c3cc(C)n(-c4sc5c(c4C#N)CCCC5)c3C)C2=O)cc1	19	i	3	8	34*	5
COC(=O)C1=C(c2cccc(OCc3ccccc3)c2)C[C@@H]2CC[C@H]1N2C(=O)NCc1ccc(N(C)C)cc1	.	+	.	9	3	4
CC1=NCCc2c1[nH]c1cc(O)ccc21	-1	i	3	-11	4	-5
C=CCn1c(=O)c(C=Nc2cccc([N+](=O)[O-])c2)c(O)n(CCCC)c1=O	7	+	1	3	1	1
COC(=O)C1=C(c2ccc(F)cc2OCc2ccccc2)C[C@@H]2CC[C@H]1N2C(=O)NCCOc1ccccc1Cl	.	i	.	4	-3	2

From PubChem
